Screens: PubChem BioAssay, several laboratories
Only some compounds are listed: those with a hit (about 1.4% of all), similar ones and a draw of the others.
NR1D1 modulator – Rev-erb alpha (human) modulation | Rev-erbα–FITC-DNA binding, fluorescence polarization, 90 min | AID 1259318 | activity, % at 10 µM | P20393 | hit rate 0.79% among 370,000;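 active means activity above about 14%, limit read from the data; passing the limit was not always enough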
PG9 binder – PG9 antibody binding by small molecule | TR-FRET gp120-PG9 antibody binding | hit rate 0.43% among 360,000 | inhibition, % at 6.7 µM; in the data active means inhibition above about 8.5%
NR2E3 ag-1 – activates human photoreceptor nuclear receptor NR2E3. GST-NR2E3/biotin-RetCOR TR-FRET, 1536-well. inhibition of corepressor binding, % at 4.78 µM. hit rate 0.12% among 320,000. AID 2300;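 active means percent inhibition above the cutoff of mean plus 3 SD of all tested compounds, set per screening campaign, cut at about 20% in these data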
Target sequence (Q9Y5X4 whole entry, looked up): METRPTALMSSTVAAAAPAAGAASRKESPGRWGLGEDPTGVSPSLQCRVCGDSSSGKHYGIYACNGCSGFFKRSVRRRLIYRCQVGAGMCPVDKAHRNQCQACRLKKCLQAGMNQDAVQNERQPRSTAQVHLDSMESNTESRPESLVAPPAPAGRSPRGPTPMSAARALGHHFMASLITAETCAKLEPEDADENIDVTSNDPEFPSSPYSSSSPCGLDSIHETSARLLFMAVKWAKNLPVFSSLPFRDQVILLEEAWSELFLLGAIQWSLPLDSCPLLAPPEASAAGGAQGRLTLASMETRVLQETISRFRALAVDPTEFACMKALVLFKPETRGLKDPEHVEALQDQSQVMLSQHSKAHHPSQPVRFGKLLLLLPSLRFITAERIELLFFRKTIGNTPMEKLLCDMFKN
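Test system: GST-NR2E3 and biotin-RetCOR proteins | Quantity: 1.35 nM GST-tagged NR2E3 final | Medium: Tris pH 7.5 | Also added: 7 nM biotin-RetCOR | Dosing: Compound at 4.8 µM, single dose | Timing: 5 h at 4 °C | Detection: Time-resolved FRET | Read-out basis: Percent inhibition | Benchmarks: Biotin wells as high control, 0.6% DMSO wells as low control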
NR2E3 ag-2 – activates human NR2E3 receptor; CHO-S Gal4-NCOR/VP16-NR2E3 two-hybrid, luciferase; inhibition of corepressor binding, % at 3.98 µM; hit rate 0.35% among 360,000; AID 602229;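 active means inhibition above the mean of all tested compounds plus 3 SD, cut at about 70% in these data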;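 further: higher means lower luciferase signal from less NR2E3 corepressor binding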
Rev-erbA confirm – Rev-erb alpha (human) modulation, hit confirmation | shares compounds with NR1D1 modulator | Rev-erb alpha FITC-DNA binding, fluorescence polarization, 90 min | activation, % at 25 µM | hit rate 61% among 3,000 | AID 1259319;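 active means activation at or above a set limit, or at least 3 SD above the negative control mean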
RORg DNA counter – affects RORgamma DNA binding in a Rev-erb alpha counter-screen. hit rate 8% among 910. shares compounds with NR1D1 modulator. purified RORgamma protein-FITC-DNA binding, fluorescence polarization. IC50, µM;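 active means Compounds whose fitted half-maximal concentration for disrupting protein-DNA binding is below 10 micromolar; the record names Rev-erb in its text, so the target is in doubt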
Hits are given with their value.

N#Cc1cccc(NC(=O)COC(=O)c2ccccc2Sc2ccccc2C#N)c1 was read as NR1D1 modulator 36.7, PG9 binder inactive, NR2E3 ag-1 inactive, NR2E3 ag-2 inactive and Rev-erbA confirm 20.5.
Screening COc1cc(NC(=O)CCc2nnc3ccc(N4CCN(c5cccc(OC)c5)CC4)nn23)cc(OC)c1 returned NR1D1 modulator 29.0, PG9 binder inactive, NR2E3 ag-1 inactive, NR2E3 ag-2 inactive and Rev-erbA confirm inactive.
Screening COc1ccc(-c2c(C#N)c(SCC(N)=O)nc3c2CCCC3)cc1 returned NR1D1 modulator 67.6, PG9 binder inactive, NR2E3 ag-1 inactive, NR2E3 ag-2 inactive, Rev-erbA confirm 37.3 and RORg DNA counter inactive.
For CC1CCN(c2ccc3c(c2)S(=O)(=O)c2cccc(C(=O)NC[C@@H]4CCCO4)c2C3=O)CC1 the results were NR1D1 modulator 17.9, PG9 binder inactive, NR2E3 ag-2 inactive and Rev-erbA confirm inactive.
`O=C(CSc1nc2ccc(Cl)cc2[nH]1)c1c[nH]c2ccccc12` gave NR1D1 modulator inactive, PG9 binder inactive, NR2E3 ag-1 inactive and NR2E3 ag-2 inactive.
`CCOC(=O)c1sc(NC(=O)CSc2nc3c(c(-c4ccc(OC)cc4)c2C#N)CCCC3)c(C#N)c1C` gave NR1D1 modulator 31.7, PG9 binder inactive, NR2E3 ag-1 inactive, NR2E3 ag-2 inactive and Rev-erbA confirm 21.9.
`CCOc1cccc(C2C(C(=O)c3ccc(C)o3)=C(O)C(=O)N2Cc2ccccc2)c1` (centres undefined) gave NR1D1 modulator inactive, PG9 binder inactive and NR2E3 ag-2 inactive.
`O=C(c1ccc(Cl)cc1)c1cnc(Nc2ccccc2Cl)s1` gave NR1D1 modulator 35, PG9 binder inactive, NR2E3 ag-1 inactive, NR2E3 ag-2 inactive and Rev-erbA confirm inactive.
For Cc1cc(C)c2nc(SCC(=O)Nc3cc(C)on3)c(C)cc2c1 the results were NR1D1 modulator inactive, PG9 binder inactive, NR2E3 ag-1 inactive and NR2E3 ag-2 inactive.
Screening N#Cc1ccc(-c2ccc(F)cc2)nc1SCC(=O)Nc1sc2c(c1C#N)CCC2 returned NR1D1 modulator 31.7, PG9 binder inactive, NR2E3 ag-1 inactive, NR2E3 ag-2 inactive and Rev-erbA confirm 20.9.
Screening CCn1c(CNC(=O)c2ccccc2F)cc2ccccc21 returned NR1D1 modulator inactive, PG9 binder inactive, NR2E3 ag-1 inactive and NR2E3 ag-2 inactive.
For Cc1ccc(C)c(NC(=O)CSc2nc(C)cc(C)c2C#N)c1 the results were NR1D1 modulator 38.0, PG9 binder inactive, NR2E3 ag-1 inactive, NR2E3 ag-2 inactive and Rev-erbA confirm 25.2.
For COc1cc2cnncc2cc1OC the results were NR1D1 modulator inactive, PG9 binder inactive, NR2E3 ag-1 inactive and NR2E3 ag-2 inactive.
Screening COC(CNC(=O)c1ccc2nc(-c3cccs3)c(-c3cccs3)nc2c1)OC returned NR1D1 modulator 27, PG9 binder inactive, NR2E3 ag-1 inactive, NR2E3 ag-2 inactive and Rev-erbA confirm inactive.
CS(=O)(=O)N1Cc2cc(C(=O)NCC3CC3)nc(-c3cccc(-c4cccnc4)c3)c2[C@H]1CCO was read as NR1D1 modulator inactive, PG9 binder inactive and NR2E3 ag-2 inactive.
Screening CCC(=O)Nc1cccc(NC(=S)NC(=O)c2ccccc2)c1 returned NR1D1 modulator inactive, PG9 binder inactive, NR2E3 ag-1 inactive and NR2E3 ag-2 inactive.
Screening CCOc1ccc(N(C(C)C(=O)N/N=C(\C)C(C)(C)C)S(C)(=O)=O)cc1 (centres undefined) returned NR1D1 modulator inactive, PG9 binder inactive, NR2E3 ag-1 inactive and NR2E3 ag-2 inactive.
Screening CCOC(=O)Cn1c(=NC(=O)c2nc3ccccc3s2)sc2cc(S(N)(=O)=O)ccc21 returned NR1D1 modulator 48, PG9 binder inactive, NR2E3 ag-1 inactive, NR2E3 ag-2 inactive and Rev-erbA confirm 29.
COc1ccc(OC)c(C(=O)COC(=O)c2[nH]c(C)c(C(C)=O)c2C)c1 was read as NR1D1 modulator 15.9, PG9 binder inactive, NR2E3 ag-2 inactive and Rev-erbA confirm inactive.
For O=C(NCc1ccccc1Cl)c1cnccc1C(F)(F)F the results were NR1D1 modulator inactive, PG9 binder inactive, NR2E3 ag-1 inactive and NR2E3 ag-2 inactive.
`N#C/C(=C\c1cc2c(cc1Br)OCO2)C(=O)NCC1CCCO1` (centres undefined) gave NR1D1 modulator inactive, PG9 binder inactive, NR2E3 ag-1 inactive and NR2E3 ag-2 inactive.
Screening Cc1ccccc1NC(=O)CSc1ccc(-c2cccnc2)nn1 returned NR1D1 modulator inactive, PG9 binder inactive, NR2E3 ag-1 inactive and NR2E3 ag-2 inactive.
`O=C(Cn1c2ccccc2c2nc3n(c(=O)c21)CCS3)Nc1ccccc1` gave NR1D1 modulator inactive, PG9 binder inactive, NR2E3 ag-1 inactive and NR2E3 ag-2 inactive.
`Cc1cccc(C)c1NC(=O)CN(C)C(=O)CCc1nc2sc3c(c2c(=O)[nH]1)CCCC3` gave NR1D1 modulator inactive, PG9 binder inactive, NR2E3 ag-1 inactive and NR2E3 ag-2 inactive.
For CCOc1ccc(-c2nc(-c3ccncc3)no2)cc1OCC the results were NR1D1 modulator inactive, PG9 binder inactive, NR2E3 ag-1 inactive and NR2E3 ag-2 inactive.
For COc1ccc(N(CC(=O)N2CCN(c3ccc(Cl)cc3)CC2)S(=O)(=O)c2c(C)n[nH]c2C)cc1 the results were NR1D1 modulator inactive, PG9 binder inactive, NR2E3 ag-1 inactive and NR2E3 ag-2 inactive.
Screening CCN(CC)c1ccc2cc(C(N)=O)c(=O)oc2c1 returned NR1D1 modulator inactive, PG9 binder inactive, NR2E3 ag-1 inactive and NR2E3 ag-2 inactive.
Screening CCOc1cc(-c2nc(-c3ccncc3)no2)cc(OCC)c1OCC returned NR1D1 modulator 28.2, PG9 binder inactive, NR2E3 ag-1 inactive, NR2E3 ag-2 inactive and Rev-erbA confirm inactive.
For O=C(c1ccccc1)c1nn(-c2cccc(Cl)c2)c2nc(-c3ccccc3)cc(=O)n12 the results were NR1D1 modulator 24.1, PG9 binder inactive, NR2E3 ag-1 inactive, NR2E3 ag-2 inactive and Rev-erbA confirm inactive.
Screening O=C(c1ccc([N+](=O)[O-])o1)N1CCN(c2nc3c(Cl)cccc3s2)CC1 returned NR1D1 modulator inactive, PG9 binder inactive, NR2E3 ag-1 inactive and NR2E3 ag-2 inactive.
CN(CC(=O)Nc1cccc(F)c1)C(=O)CCc1nc2sc3c(c2c(=O)[nH]1)CCCC3 was read as NR1D1 modulator 20.5, PG9 binder inactive, NR2E3 ag-1 inactive, NR2E3 ag-2 inactive and Rev-erbA confirm inactive.
`NNc1nc2c(F)cccc2s1` gave NR1D1 modulator inactive, PG9 binder inactive, NR2E3 ag-1 inactive and NR2E3 ag-2 inactive.
CC(=O)c1ccc(NC(=O)COC(=O)c2ccccc2Sc2ccccc2C#N)cc1 was read as NR1D1 modulator 54.6, PG9 binder inactive, NR2E3 ag-1 inactive, NR2E3 ag-2 inactive, Rev-erbA confirm 31.3 and RORg DNA counter inactive.
Screening Cc1cc(NC(=O)NC2CC(=O)N(c3ccc4c(c3)OCCO4)C2)no1 (centres undefined) returned NR1D1 modulator inactive, PG9 binder inactive, NR2E3 ag-1 inactive and NR2E3 ag-2 inactive.
Screening O=c1[nH]c(Cc2ccc(F)cc2)nc2scc(-c3ccc(F)cc3)c12 returned NR1D1 modulator 35, PG9 binder inactive, NR2E3 ag-1 inactive, NR2E3 ag-2 inactive, Rev-erbA confirm 36 and RORg DNA counter inactive.
